# Calls of active or inactive are those of the source. The calls are words filed in the database; no cut-off is given here.
# Key:
# GM15850 [1] = assay: Antioxidant activity in human GM15850 cells assessed as inhibition of glutathione depletion-induced ROS production at 5 uM after 16 hrs using DCFH-DA staining by flow cytometry analysis; assay type: functional, cell-based
# In short: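 FRDA lymphocytes (5 × 10⁵ cells in 1 mL) were pretreated with compound for 16 h at 37 °C in 5% CO2. GSH was then depleted with 5 mM diethyl maleate for 80 min. Cells were washed and loaded with 10 μM DCFH-DA in PBS with 20 mM glucose for 20 min at 37 °C in the dark. DCF was measured by flow cytometry (488 nm, FL1-H), 10 000 events. Two experiments in duplicate, mean ± SEM.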
# [2] = Antioxidant activity in human GM15850 cells assessed as inhibition of glutathione depletion-induced lipid peroxidation at 5 uM after 16 hrs using C11-BODIPY581/591 by FACS analysis relative to control; assay type: functional; parameters: scale not given: the % may be the effect or the level left
# In short: (§1)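 FRDA lymphocytes at 5 × 10⁵ cells/mL received compound (5 or 10 μM final) for 16 h at 37 °C. Cells were loaded with 1 μM C11-BODIPY581/591 in phenol red-free RPMI for 30 min in the dark, then stressed with 5 mM DEM for 2 h. After washing, green (oxidized) fluorescence was read by FACS, 10 000 events. Scavenging % = [(100 − % mean)/(100 − % mean of untreated control)] × 100. Duplicates, three independent experiments.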
# CCRF-CEM = assay: Antioxidant activity in human CEM cells assessed as inhibition of glutathione depletion-induced ROS production at 5 uM after 16 hrs using DCFH-DA staining by flow cytometry analysis; assay type: functional, cell-based
# In short: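 CEM leukemia lymphocytes (5 × 10⁵ cells in 1 mL) were given compound for 16 h at 37 °C in 5% CO2. They were then exposed to 5 mM diethyl maleate for 40 min to deplete GSH. After a PBS wash they were stained with 10 μM DCFH-DA in PBS with 20 mM glucose for 20 min at 37 °C in the dark. DCF fluorescence was read by flow cytometry (488 nm excitation, FL1-H), 10 000 events. Mean ± SEM of two experiments, each in duplicate.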
# GM15850 [3] = assay: Cytoprotective activity in human GM15850 cells assessed as glutathione depletion-induced reduction of cell viability at 5 uM after 17 hrs by trypan blue exclusion assay relative to control; assay type: functional
# In short: (§2)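 FRDA lymphocytes were grown in RPMI 1640 with 15% fetal calf serum and 2 mM glutamine. Cells seeded at 5 × 10⁵ cells/mL were preincubated with compound for 17 h at 37 °C, then given 5 mM DEM for a further 6 h. Viability was scored by 0.4% trypan blue exclusion on a hemacytometer, counting at least 500 cells per group. Values are % of the untreated control (100%). Mean ± SEM, n = 3.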
# GM15850 [4] = assay: Protection against DEM-induced loss of mitochondrial membrane potential in human GM15850 cells at 5 uM after 16 hrs using TMRM/JC-1 staining by flow cytometry analysis relative to control; assay type: functional
# In short: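 FRDA lymphocytes were pretreated with compound for 16 h, then given 5 mM DEM for 140 min. Cells were washed twice with PBS and stained with 250 nM TMRM in PBS-glucose for 15 min at 37 °C in the dark. Flow cytometry read the FL2-H channel (488 nm excitation), 10 000 events, with FCCP as the depolarized control. Result is the % of cells with intact Δψm (top right quadrant). Mean ± SEM of three experiments in duplicate.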
# [5] = Antioxidant activity in human GM15850 cells assessed as inhibition of glutathione depletion-induced lipid peroxidation at 10 uM after 16 hrs using C11-BODIPY581/591 by FACS analysis relative to control; assay type: functional; parameters: scale not given: the % may be the effect or the level left; in short: as §1
# GM15850 [6] = assay: Cytoprotective activity in human GM15850 cells assessed as glutathione depletion-induced reduction of cell viability at 0.25 uM after 17 hrs by trypan blue exclusion assay relative to control; assay type: functional; in short: as §2
# GM15850 [7] = assay: Cytoprotective activity in human GM15850 cells assessed as glutathione depletion-induced reduction of cell viability at 0.125 uM after 17 hrs by trypan blue exclusion assay relative to control; assay type: functional; in short: as §2
# GM15850 [8] = assay: Cytoprotective activity in human GM15850 cells assessed as glutathione depletion-induced reduction of cell viability at 2.5 uM after 17 hrs by trypan blue exclusion assay relative to control; assay type: functional; in short: as §2
SMILES,Activity (GM15850 [1]),Activity [2] [%],Activity (CCRF-CEM),Activity (GM15850 [3]) [%],Activity (GM15850 [4]) [%],Activity [5] [%],Activity (GM15850 [6]) [%],Activity (GM15850 [7]) [%],Activity (GM15850 [8]) [%]
CCCCCCCCCCCCCC1=C(OC)C(=O)C=C(NCCCC(=O)O)C1=O,Active,41,Active,74,60,51,–,–,–
CCCCCCCCCCCCCC1=C(O)C(=O)C=C(NCCCC(=O)OC(C)(C)C)C1=O,Active,26,Active,50,40,37,–,–,–
CCCCCCCCCCCCCC1=C(O)C(=O)C=C(NCCCC(=O)O)C1=O,Active,8,Active,36,27,24,–,–,–
CCCCCCCCCCCCCC1=C(OC)C(=O)C=C(NCCCC(=O)OC(C)(C)C)C1=O,Active,72,Active,93,85,86,58,48,84
